In ChEMBL document CHEMBL1177801, “Structure-based design and synthesis of pyrrole derivatives as MEK inhibitors” (Bioorg Med Chem Lett, 2010):
Active and inactive are the calls of the source. The rule behind the calls is not given here.

Assays:
[1] = target: Dual specificity mitogen-activated protein kinase kinase 1 (Homo sapiens, UniProt Q02750); experiment: Inhibition of MEK1 by cascade assay method
Outline: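 Cascade format, compounds serially diluted in DMSO, then in 50 mM HEPES pH 7.3, 10 mM NaCl, 10 mM MgCl2, 0.01% Brij35, 1 mM DTT. Reaction started with 1 nM MEK1 and 400 µM ATP (also run at 10 µM). Product read by IMAP fluorescence polarization. IC50 fitted with standard models.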

[2] = Half life in human liver microsomes; format: ADME, Microsome
COLO 205 = experiment: Cytotoxicity against human COLO205 cells expressing b-Raf V600E mutant after 72 hrs by MTS assay; format: functional, cell-based; conditions: COLO 205, 72 h
Outline: (§1)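 Human BRAF(V600E) line seeded at 3000–10,000 cells per 96 well, allowed 16 h at 37 °C in humidified 5% CO2. Then exposed 72 h to an eleven-point compound dilution in duplicate. NADH measured by MTS tetrazolium conversion, read at OD 490 nm. EC50 taken from compound concentration vs total NADH.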

A-375 = experiment: Cytotoxicity against human A375 cells expressing b-Raf V600E mutant after 72 hrs by MTS assay; format: functional, cell-based; conditions: A-375, 72 h; outline: as §1
[3] = Half life in rat liver microsomes; format: ADME, Microsome
[4] = Volume of distribution at steady state in rat at 1 mg/kg, iv and 5 mg/kg, po; format: ADME, organism-based; conditions: in vivo, read-out: Vdss
[5] = Clearance in rat at 1 mg/kg, iv and 5 mg/kg, po; format: ADME, organism-based; conditions: in vivo
[6] = Oral bioavailability in rat at 5 mg/kg; format: ADME, organism-based; conditions: in vivo
[7] = Mean residence time in rat at 1 mg/kg, iv; format: ADME, organism-based; set-up: dose 1 mg/kg, route intravenous; conditions: in vivo
[8] = Mean residence time in rat at 5 mg/kg, po; format: ADME, organism-based; set-up: dose 5 mg/kg, route oral; conditions: in vivo
[9] = target: Calcium/calmodulin-dependent protein kinase type 1D (Homo sapiens) (UniProt Q8IU85); experiment: Inhibition of CamK1delta at 10 uM
[10] = target: Tyrosine-protein kinase SYK (Homo sapiens) (UniProt P43405); experiment: Inhibition of Syk at 10 uM
[11] = target: Proto-oncogene tyrosine-protein kinase Src (Homo sapiens) (UniProt P12931); experiment: Inhibition of c-SRC at 10 uM
[12] = target: Tyrosine-protein kinase ABL1 (Homo sapiens) (UniProt P00519); experiment: Inhibition of Abl1 at 10 uM
[13] = target: RAC-gamma serine/threonine-protein kinase (Homo sapiens) (UniProt Q9Y243); experiment: Inhibition of AKT3 at 10 uM
Chain of RAC-gamma serine/threonine-protein kinase (Homo sapiens) (Q9Y243 whole entry): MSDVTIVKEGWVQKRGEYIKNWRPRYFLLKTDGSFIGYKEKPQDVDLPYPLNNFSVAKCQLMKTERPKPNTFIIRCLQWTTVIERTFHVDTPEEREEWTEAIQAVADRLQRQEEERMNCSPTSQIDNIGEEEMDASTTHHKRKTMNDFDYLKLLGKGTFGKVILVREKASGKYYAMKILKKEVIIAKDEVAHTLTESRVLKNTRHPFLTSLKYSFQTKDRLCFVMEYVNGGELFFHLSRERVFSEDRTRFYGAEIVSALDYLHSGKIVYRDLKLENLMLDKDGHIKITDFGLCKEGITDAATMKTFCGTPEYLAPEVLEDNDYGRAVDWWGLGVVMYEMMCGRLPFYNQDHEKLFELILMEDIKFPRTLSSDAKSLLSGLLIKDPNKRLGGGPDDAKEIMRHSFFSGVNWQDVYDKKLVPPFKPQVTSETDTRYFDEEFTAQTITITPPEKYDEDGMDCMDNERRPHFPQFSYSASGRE

[14] = target: Protein kinase C alpha type (Homo sapiens) (UniProt P17252); experiment: Inhibition of PKCalpha at 10 uM
[15] = target: RAF proto-oncogene serine/threonine-protein kinase (Homo sapiens) (UniProt P04049); experiment: Inhibition of c-RAF at 10 uM
Chain of RAF proto-oncogene serine/threonine-protein kinase (Homo sapiens) (P04049 whole entry): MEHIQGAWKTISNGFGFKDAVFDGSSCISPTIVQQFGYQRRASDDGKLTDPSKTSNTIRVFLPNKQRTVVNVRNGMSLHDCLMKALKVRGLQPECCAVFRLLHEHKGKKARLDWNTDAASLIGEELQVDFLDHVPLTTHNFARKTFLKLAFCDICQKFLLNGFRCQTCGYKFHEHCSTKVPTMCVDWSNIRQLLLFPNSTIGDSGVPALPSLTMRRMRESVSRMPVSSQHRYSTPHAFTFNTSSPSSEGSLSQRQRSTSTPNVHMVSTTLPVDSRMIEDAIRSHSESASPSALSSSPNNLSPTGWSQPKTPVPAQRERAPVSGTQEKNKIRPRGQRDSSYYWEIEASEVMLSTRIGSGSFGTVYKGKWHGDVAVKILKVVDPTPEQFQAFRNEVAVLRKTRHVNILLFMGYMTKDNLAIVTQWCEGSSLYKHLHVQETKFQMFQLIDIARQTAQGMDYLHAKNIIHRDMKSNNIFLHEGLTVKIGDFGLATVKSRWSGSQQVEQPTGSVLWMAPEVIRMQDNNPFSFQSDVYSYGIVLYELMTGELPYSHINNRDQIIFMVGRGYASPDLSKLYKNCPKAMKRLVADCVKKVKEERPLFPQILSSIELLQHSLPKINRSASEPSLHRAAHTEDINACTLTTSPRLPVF

[16] = target: Insulin receptor (Homo sapiens) (UniProt P06213); experiment: Inhibition of insulin receptor at 10 uM
Chain of Insulin receptor (Homo sapiens) (P06213 28-758 limits assumed): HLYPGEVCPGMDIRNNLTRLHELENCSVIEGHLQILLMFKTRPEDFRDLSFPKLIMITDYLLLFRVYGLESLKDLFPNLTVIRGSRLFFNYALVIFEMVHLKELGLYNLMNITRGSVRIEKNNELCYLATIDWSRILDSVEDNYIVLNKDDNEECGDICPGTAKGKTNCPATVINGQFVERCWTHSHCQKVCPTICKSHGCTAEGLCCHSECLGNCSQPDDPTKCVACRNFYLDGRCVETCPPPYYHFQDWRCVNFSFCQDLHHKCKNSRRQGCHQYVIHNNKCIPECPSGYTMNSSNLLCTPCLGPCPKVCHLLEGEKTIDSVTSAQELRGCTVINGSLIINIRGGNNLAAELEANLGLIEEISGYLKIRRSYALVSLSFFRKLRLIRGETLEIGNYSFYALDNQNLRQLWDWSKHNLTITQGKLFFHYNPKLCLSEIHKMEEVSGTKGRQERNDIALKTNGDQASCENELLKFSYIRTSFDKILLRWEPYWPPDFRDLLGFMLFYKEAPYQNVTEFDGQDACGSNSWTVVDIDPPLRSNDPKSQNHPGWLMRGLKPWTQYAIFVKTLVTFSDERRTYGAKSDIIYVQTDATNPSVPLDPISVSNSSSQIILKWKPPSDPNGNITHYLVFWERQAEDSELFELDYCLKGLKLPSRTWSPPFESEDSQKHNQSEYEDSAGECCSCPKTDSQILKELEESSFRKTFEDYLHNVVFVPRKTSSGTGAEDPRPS
Chain of Insulin receptor (Homo sapiens) (P06213 763-1382 limits assumed): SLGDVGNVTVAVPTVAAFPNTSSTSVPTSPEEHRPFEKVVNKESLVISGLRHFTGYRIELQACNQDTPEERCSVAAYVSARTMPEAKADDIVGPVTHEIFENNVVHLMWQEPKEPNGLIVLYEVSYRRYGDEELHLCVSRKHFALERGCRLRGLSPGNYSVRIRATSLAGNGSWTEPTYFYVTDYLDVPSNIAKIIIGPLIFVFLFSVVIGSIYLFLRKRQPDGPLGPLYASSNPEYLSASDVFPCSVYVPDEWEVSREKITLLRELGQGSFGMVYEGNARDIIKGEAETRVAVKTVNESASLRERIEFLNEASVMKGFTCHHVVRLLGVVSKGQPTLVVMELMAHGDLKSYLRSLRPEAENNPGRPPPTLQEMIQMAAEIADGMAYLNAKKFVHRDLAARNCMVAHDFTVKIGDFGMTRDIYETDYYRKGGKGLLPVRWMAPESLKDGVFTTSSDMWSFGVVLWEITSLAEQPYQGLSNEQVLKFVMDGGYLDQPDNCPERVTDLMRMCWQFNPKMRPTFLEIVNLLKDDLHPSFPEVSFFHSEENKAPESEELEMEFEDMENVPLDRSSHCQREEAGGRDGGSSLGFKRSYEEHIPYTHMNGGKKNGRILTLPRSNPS

[17] = target: Hepatocyte growth factor receptor (Homo sapiens) (UniProt P08581); experiment: Inhibition of c-Met at 10 uM
[18] = target: Epidermal growth factor receptor (Homo sapiens) (UniProt P00533); experiment: Inhibition of EGFR at 10 uM
Chain of Epidermal growth factor receptor (Homo sapiens) (P00533 whole entry): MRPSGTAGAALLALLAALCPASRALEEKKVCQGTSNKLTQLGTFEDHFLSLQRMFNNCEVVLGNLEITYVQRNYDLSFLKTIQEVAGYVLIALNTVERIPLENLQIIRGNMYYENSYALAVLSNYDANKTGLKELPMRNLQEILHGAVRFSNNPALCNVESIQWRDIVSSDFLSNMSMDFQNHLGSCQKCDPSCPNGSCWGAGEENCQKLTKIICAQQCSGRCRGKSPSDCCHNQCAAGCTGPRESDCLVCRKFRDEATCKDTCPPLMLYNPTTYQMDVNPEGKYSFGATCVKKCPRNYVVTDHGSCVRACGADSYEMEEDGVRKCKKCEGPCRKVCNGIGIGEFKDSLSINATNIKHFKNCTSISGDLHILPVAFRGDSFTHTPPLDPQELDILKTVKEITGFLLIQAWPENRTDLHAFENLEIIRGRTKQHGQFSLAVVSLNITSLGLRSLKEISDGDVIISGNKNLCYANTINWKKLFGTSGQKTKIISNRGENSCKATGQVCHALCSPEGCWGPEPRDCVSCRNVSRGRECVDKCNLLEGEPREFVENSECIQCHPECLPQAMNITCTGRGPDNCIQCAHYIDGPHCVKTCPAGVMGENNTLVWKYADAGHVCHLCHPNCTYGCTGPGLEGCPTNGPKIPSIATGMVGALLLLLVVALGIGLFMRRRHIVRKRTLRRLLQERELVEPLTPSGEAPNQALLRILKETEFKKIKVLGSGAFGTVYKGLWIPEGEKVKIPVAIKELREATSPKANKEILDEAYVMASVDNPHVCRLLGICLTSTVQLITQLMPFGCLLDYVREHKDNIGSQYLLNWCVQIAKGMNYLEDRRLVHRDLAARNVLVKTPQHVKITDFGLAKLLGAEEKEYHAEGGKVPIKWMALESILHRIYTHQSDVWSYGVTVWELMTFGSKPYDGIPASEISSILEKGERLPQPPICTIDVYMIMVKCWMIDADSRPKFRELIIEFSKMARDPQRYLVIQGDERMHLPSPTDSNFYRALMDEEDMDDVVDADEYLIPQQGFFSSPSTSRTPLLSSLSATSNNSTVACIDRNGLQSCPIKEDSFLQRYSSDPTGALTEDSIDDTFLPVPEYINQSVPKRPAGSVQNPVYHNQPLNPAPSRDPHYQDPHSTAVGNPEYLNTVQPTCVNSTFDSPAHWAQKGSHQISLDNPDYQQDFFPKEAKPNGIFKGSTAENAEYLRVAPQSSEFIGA

[19] = target: Angiopoietin-1 receptor (Homo sapiens) (UniProt Q02763); experiment: Inhibition of Tie2 at 10 uM
[20] = target: T1, Tyrosine-protein kinase JAK3 (Homo sapiens) (UniProt P52333); experiment: Inhibition of JAK3 at 10 uM
T1 sequence (whole entry): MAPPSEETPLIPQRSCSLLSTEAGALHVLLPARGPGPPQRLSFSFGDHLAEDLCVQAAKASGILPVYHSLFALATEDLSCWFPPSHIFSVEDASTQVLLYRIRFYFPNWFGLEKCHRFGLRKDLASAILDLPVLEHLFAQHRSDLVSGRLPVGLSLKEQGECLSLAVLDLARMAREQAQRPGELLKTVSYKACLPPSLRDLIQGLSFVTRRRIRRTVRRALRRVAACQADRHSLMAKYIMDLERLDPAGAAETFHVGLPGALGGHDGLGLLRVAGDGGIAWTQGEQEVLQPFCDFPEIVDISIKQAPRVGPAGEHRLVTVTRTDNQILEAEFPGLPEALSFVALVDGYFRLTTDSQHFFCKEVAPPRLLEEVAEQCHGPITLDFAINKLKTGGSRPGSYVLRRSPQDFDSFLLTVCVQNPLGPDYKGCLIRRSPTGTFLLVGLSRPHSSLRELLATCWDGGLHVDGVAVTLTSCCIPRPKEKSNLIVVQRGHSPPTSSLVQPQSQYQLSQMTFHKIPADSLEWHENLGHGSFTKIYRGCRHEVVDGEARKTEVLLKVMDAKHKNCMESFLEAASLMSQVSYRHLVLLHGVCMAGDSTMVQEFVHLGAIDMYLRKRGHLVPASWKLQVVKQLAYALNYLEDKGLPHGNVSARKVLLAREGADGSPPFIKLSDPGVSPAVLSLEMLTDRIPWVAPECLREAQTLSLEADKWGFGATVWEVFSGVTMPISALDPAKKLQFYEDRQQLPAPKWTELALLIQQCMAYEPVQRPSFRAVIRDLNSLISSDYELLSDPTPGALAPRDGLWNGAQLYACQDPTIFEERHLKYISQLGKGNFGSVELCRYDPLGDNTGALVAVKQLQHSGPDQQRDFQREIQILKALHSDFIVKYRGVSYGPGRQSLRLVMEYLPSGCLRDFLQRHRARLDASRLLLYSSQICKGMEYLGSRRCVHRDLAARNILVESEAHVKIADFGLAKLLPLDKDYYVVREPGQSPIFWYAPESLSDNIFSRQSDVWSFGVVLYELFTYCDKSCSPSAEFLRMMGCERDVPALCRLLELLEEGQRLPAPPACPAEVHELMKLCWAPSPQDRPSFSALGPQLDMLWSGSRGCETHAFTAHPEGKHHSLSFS

[21] = target: Platelet-derived growth factor receptor beta (Homo sapiens) (UniProt P09619); experiment: Inhibition of PDGFRbeta at 10 uM
[22] = target: Cyclin-dependent kinase 2/cyclin A (Homo sapiens) (UniProt P24941+P20248+P78396); experiment: Inhibition of CDK2/cyclinA at 10 uM; format: protein-complex assay
[23] = target: 3-phosphoinositide-dependent protein kinase 1 (PDPK1) (Homo sapiens) (UniProt O15530); experiment: Inhibition of PDK1 at 10 uM
[24] = target: Mitogen-activated protein kinase 14 (Homo sapiens) (UniProt Q16539); experiment: Inhibition of P38alpha at 10 uM
Chain of Mitogen-activated protein kinase 14 (Homo sapiens) (Q16539 whole entry): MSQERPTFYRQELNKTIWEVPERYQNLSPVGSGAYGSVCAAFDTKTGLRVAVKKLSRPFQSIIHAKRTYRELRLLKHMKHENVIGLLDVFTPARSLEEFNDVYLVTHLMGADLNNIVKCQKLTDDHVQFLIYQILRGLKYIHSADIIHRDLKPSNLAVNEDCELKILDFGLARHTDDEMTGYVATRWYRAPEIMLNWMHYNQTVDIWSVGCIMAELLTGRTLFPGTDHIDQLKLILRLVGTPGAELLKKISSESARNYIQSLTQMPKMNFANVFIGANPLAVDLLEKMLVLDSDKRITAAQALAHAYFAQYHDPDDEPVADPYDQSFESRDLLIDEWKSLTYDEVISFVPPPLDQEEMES

[25] = target: Glycogen synthase kinase-3 beta (Homo sapiens) (UniProt P49841); experiment: Inhibition of GSK3-beta at 10 uM
[26] = target: Serine/threonine-protein kinase PLK3 (Homo sapiens) (UniProt Q9H4B4); experiment: Inhibition of PLK3 at 10 uM
Chain of Serine/threonine-protein kinase PLK3 (Homo sapiens) (Q9H4B4 whole entry, looked up): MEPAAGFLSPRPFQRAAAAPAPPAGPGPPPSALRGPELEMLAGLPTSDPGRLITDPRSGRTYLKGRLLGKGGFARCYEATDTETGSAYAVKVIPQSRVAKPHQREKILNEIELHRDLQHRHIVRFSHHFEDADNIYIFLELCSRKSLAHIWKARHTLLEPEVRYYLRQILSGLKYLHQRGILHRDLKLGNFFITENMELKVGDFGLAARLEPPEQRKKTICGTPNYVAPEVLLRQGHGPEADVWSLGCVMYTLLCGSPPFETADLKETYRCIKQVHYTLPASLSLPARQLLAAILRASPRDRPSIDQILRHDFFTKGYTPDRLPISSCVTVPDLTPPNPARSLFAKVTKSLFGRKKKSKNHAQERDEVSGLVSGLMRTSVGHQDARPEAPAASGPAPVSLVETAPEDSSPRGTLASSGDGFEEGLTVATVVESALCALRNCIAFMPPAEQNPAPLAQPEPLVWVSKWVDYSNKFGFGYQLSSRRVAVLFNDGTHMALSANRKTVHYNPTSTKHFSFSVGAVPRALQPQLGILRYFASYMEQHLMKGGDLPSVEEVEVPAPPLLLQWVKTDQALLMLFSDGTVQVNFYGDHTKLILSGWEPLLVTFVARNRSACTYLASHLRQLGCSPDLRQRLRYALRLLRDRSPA

Row | SMILES | IC50 [1] [nM] | half-life [2] [min] | half-life [3] [min] | EC50 (COLO 205) [nM] | EC50 (A-375) [nM] | also measured
1 | CC(=O)c1cc(C(=O)NOCCCO)c(Nc2ccc(I)cc2F)n1C | 46 | 43 | 13 | 104 | 176 | 
2 | CC(=O)n1cc(Nc2ccc(I)cc2F)c(C(=O)O)c1 | 220 | 29 | 20 | > 50000 |  | 
3 | CC(=O)c1c(Cl)c(C(=O)NOC[C@H](O)CO)c(Nc2ccc(I)cc2F)n1C | 32 | 52 | 23 | 23 | 46 | Vd [4]: 0.361 L/kg; clearance [5]: 7.1 mL/min/kg; bioavailability [6]: 40%; MRT [7]: 51 min; MRT [8]: 246 min
4 | CC(=O)c1cc(C(=O)O)c(Nc2ccc(I)cc2F)n1C | 42 | 123 | 7 | 7100 | 2650 | 
5 | CC(=O)n1cc(C(=O)O)c(Nc2ccc(I)cc2F)c1C | 72 | 29 | 21 | 21000 |  | 
6 | CC(=O)c1cc(C(=O)NOCCO)c(Nc2ccc(I)cc2F)n1C |  | 36 | 14 | 12 | 14 | Vd [4]: 2.9 L/kg; bioavailability [6]: 46%; MRT [7]: 55.8 min; MRT [8]: 384 min
7 | CC(=O)c1cc(C(=O)NCCCO)c(Nc2ccc(I)cc2F)n1C | 90 | 95 | 10 | 128 | 313 | 
8 | CC(=O)c1cc(C(=O)N2CC(O)C2)c(Nc2ccc(I)cc2F)n1C | 30 | 15 | 13 | 32 | 97 | inhibition [9]: inactive; inhibition [10]: inactive; inhibition [11]: inactive; inhibition [12]: inactive; inhibition [13]: inactive; inhibition [14]: inactive; inhibition [15]: inactive; inhibition [16]: inactive; inhibition [17]: inactive; inhibition [18]: inactive; inhibition [19]: inactive; inhibition [20]: inactive; inhibition [21]: inactive; inhibition [22]: inactive; inhibition [23]: inactive; inhibition [24]: inactive; inhibition [25]: inactive; inhibition [26]: inactive

Second part, led by results:

Row | IC50 [1] [nM] | half-life [2] [min] | half-life [3] [min] | SMILES | EC50 (COLO 205) [nM] | EC50 (A-375) [nM] | also measured
9 | 20 | 8 | 2 | CC(=O)n1cc(C(=O)NOCCO)c(Nc2ccc(I)cc2F)c1C | 10000 |  | 
10 | 7 | 55 | 64 | CC(=O)c1cc(C(=O)N2CC(N)C2)c(Nc2ccc(I)cc2F)n1C | 37 | 39 | inhibition [9]: inactive; inhibition [10]: inactive; inhibition [11]: inactive; inhibition [12]: inactive; inhibition [13]: inactive; inhibition [14]: inactive; inhibition [15]: inactive; inhibition [16]: inactive; inhibition [17]: inactive; inhibition [18]: inactive; inhibition [19]: inactive; inhibition [20]: inactive; inhibition [21]: inactive; inhibition [22]: inactive; inhibition [23]: inactive; inhibition [24]: inactive; inhibition [25]: inactive; inhibition [26]: inactive
11 | 29 | 107 | 28 | CC(=O)c1c(F)c(C(=O)NOC[C@H](O)CO)c(Nc2ccc(I)cc2F)n1C | 45 | 72 | 
12 | 20 | > 200 | 29 | CC(=O)c1cc(C(=O)NOC[C@H](O)CO)c(Nc2ccc(I)cc2F)n1C | 33 | 36 | Vd [4]: 2.1 L/kg; clearance [5]: 48 mL/min/kg; bioavailability [6]: 19%; MRT [7]: 43.2 min; MRT [8]: 444 min
13 | 18 | 7 | 6 | CC(=O)c1c(Cl)c(C(=O)NOCCO)c(Nc2ccc(I)cc2F)n1C | 7 | 28 | 
14 | 11 | 150 | 68 | CC(=O)c1cc(C(=O)NOC[C@@H](O)CO)c(Nc2ccc(I)cc2F)n1C | 11 | 17 | 
15 | 19 | 90 | 16 | CC(=O)c1cc(C(=O)NOC(CO)CO)c(Nc2ccc(I)cc2F)n1C | 20 | 33 | 
16 | 19 | 115 | 49 | CC(=O)c1c(F)c(C(=O)NOC[C@@H](O)CO)c(Nc2ccc(I)cc2F)n1C | 58 | 48 | 
17 | 13 | 38 | 30 | CC(=O)c1c(Cl)c(C(=O)NOC[C@@H](O)CO)c(Nc2ccc(I)cc2F)n1C | 18 | 29 | 
18 | 13 | 14 | 9 | CC(=O)c1cc(C(=O)N2CC[C@@H](O)C2)c(Nc2ccc(I)cc2F)n1C | 84 | 127 | inhibition [9]: inactive; inhibition [10]: inactive; inhibition [11]: inactive; inhibition [12]: inactive; inhibition [13]: inactive; inhibition [14]: inactive; inhibition [15]: inactive; inhibition [16]: inactive; inhibition [17]: inactive; inhibition [18]: inactive; inhibition [19]: inactive; inhibition [20]: inactive; inhibition [21]: inactive; inhibition [22]: inactive; inhibition [23]: inactive; inhibition [24]: inactive; inhibition [25]: inactive; inhibition [26]: inactive
19 | 11 | 3 | 6 | CC(=O)n1cc(Nc2ccc(I)cc2F)c(C(=O)NOCCO)c1 | 3100 |  | 
